According to ChEMBL document CHEMBL2163334, “Discovery of highly potent and selective pan-Aurora kinase inhibitors with enhanced in vivo antitumor therapeutic index” (J Med Chem, 2012):
The source made the active and inactive calls. No cut-off for these calls is given here.

Key:
Aurora kinase A [1] = biological target: T1, Aurora kinase A (Homo sapiens, UniProt O14965); assay: Binding affinity to Aurora kinase A catalytic domain by competition binding assay
T1 sequence (O14965 whole entry): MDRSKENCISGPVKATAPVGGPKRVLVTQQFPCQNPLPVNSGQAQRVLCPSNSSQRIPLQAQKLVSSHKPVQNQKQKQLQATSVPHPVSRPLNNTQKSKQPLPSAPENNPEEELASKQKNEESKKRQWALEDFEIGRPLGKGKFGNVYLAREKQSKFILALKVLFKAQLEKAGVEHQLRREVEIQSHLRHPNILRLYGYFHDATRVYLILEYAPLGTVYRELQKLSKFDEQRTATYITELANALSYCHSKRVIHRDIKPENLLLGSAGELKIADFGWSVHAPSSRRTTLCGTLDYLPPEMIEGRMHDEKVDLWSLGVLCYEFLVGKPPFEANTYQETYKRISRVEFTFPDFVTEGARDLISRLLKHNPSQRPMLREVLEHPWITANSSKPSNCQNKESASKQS

[2] = Half life in Sprague-Dawley rat at 1 mg/kg, iv administered using PEG400/water as vehicle; type: ADME, organism-based; design: dose 1 mg/kg, route intravenous; conditions: in vivo
Method in brief: (§1)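 SD rats fasted overnight, given 1 mg/kg iv in PEG400/water (3:1, v/v); three per arm. Blood into K3 EDTA at 5, 15, 30 min, 1, 2, 4, 6, 24 h, spun at 4 °C; plasma extracted with six volumes acetonitrile plus internal standard and quantified by LC-MS/MS (C8 column, formic acid/ACN gradient).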

Rattus norvegicus [3] = assay: Toxicity in athymic nude rat bearing human HCT116 cells assessed as adverse effects at 2.5 mg/kg, iv administered QD for 4 days per week followed by 3 days off per week for 3 weeks; type: organism-based, HCT-116; design: dose 2.5 mg/kg, route intravenous; conditions: in vivo
Method in brief: (§2)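 Subcutaneous flank HCT-116 xenografts in nude rats; at Day 1 groups of 10 with mean tumor 301-306 mm³. Tail-vein iv in TPPW (2% Tween-80, 5% propylene glycol, 10% PG-400, 83% water) at 10 mL/kg, weight-adjusted: days 1,3,5,8,10,12,15,17,19 or days 1-4, 8-11, 15-18. Irinotecan control 100 mg/kg ip weekly ×3.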

[4] = Half life in Nu/Nu rat at 50 mg/kg, iv administered using TPPW as vehicle; type: ADME, organism-based; design: dose 50 mg/kg, route intravenous; conditions: in vivo
Method in brief: (§3)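 Plasma from K3 EDTA blood at 5, 15, 30 min, 1, 2, 4, 6, 24 h; acetonitrile extraction with internal standard, LC-MS/MS on C8 column, 5-95% ACN gradient with 0.05% formic acid.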

[5] = Protein binding in plasma; type: ADME, cell-free; conditions: read-out: PPB
[6] = AUC (0 to infinity) in Nu/Nu rat at 50 mg/kg, iv administered using TPPW as vehicle; type: ADME, organism-based; design: time infinity, dose 50 mg/kg, route intravenous; conditions: plasma; method in brief: as §3
Aurora kinase A [7] = biological target: T1, Aurora kinase A; assay: Inhibition of Aurora kinase A autophosphorylation in human HEK293 cells after 2 hrs by phosphor antibody readout assay; type: cell-based
Rattus norvegicus [8] = assay: Toxicity in athymic nude rat bearing human HCT116 cells assessed body weight loss up to 20 mg/kg, iv administered every other day from day 10 post tumor-injection for 3 weeks; type: organism-based, HCT-116; design: dose 20 mg/kg, route intravenous; conditions: in vivo, 504 h; method in brief: as §2
[9] = Half life in Nu/Nu rat at 15 mg/kg, iv administered using TPPW as vehicle; type: ADME, organism-based; design: dose 15 mg/kg, route intravenous; conditions: in vivo; method in brief: as §3
[10] = Volume of distribution in Nu/Nu rat at 15 mg/kg, iv administered using TPPW as vehicle; type: ADME, organism-based; design: dose 15 mg/kg, route intravenous; conditions: in vivo; method in brief: as §3
HCT-116 [11] = assay: Antitumor activity against human HCT116 cells xenografted in athymic nude rat assessed as tumor growth inhibition at 5 mg/kg, iv administered QD for 4 days per week followed by 3 days off per week for 3 weeks; type: functional, organism-based; design: dose 5 mg/kg; method in brief: as §2
HCT-116 [12] = assay: Antitumor activity against human HCT116 cells xenografted in athymic nude rat assessed as tumor growth inhibition at 10 mg/kg, iv administered QD for 4 days per week followed by 3 days off per week for 3 weeks; type: functional, organism-based; design: dose 10 mg/kg; method in brief: as §2
[13] = Volume of distribution in Sprague-Dawley rat at 1 mg/kg, iv administered using PEG400/water as vehicle; type: ADME, organism-based; design: dose 1 mg/kg, route intravenous; conditions: in vivo; method in brief: as §1
HCT-116 [14] = assay: Antitumor activity against human HCT116 cells xenografted in athymic nude rat assessed as tumor growth inhibition at 2.5 mg/kg, iv administered QD for 4 days per week followed by 3 days off per week for 3 weeks; type: functional, organism-based; design: dose 2.5 mg/kg; method in brief: as §2
[15] = AUC (0 to infinity) in Sprague-Dawley rat at 1 mg/kg, iv administered using PEG400/water as vehicle; type: ADME, organism-based; design: time infinity, dose 1 mg/kg, route intravenous; conditions: plasma; method in brief: as §1
Aurora kinase B [16] = biological target: T2, Aurora kinase B (Homo sapiens, UniProt Q96GD4); assay: Inhibition of Aurora kinase B in human HCT116 cells assessed as induction of 8N polyploidy; type: cell-based; conditions: HCT-116
HCT-116 [17] = assay: Antitumor activity against human HCT116 cells xenografted in athymic nude rat assessed as tumor growth inhibition at 20 mg/kg, iv administered every other day from day 10 post tumor-injection for 3 weeks relative to vehicle treated control; type: functional; conditions: read-out: TGI; method in brief: as §2
[18] = Volume of distribution in Nu/Nu rat at 5 mg/kg, iv administered using TPPW as vehicle; type: ADME, organism-based; design: dose 5 mg/kg, route intravenous; conditions: in vivo; method in brief: as §3
HCT-116 [19] = assay: Antiproliferative activity against human HCT116 cells after 72 hrs by BrdU-based ELISA; type: functional, cell-based; conditions: HCT-116, 72 h
Method in brief: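 HCT-116 cells in McCoy's 5A with 10% FBS and pen/strep, seeded 800 cells/well, left overnight at 37 °C, 5% CO2. Nine-point 3-fold serial dilutions in DMSO added for 72 h; BrdU colorimetric ELISA read at 450 and 690 nm. IC50 is the concentration halving proliferation; duplicate runs averaged.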

HCT-116 [20] = assay: Antitumor activity against human HCT116 cells xenografted in athymic nude rat assessed as tumor growth inhibition at 10 mg/kg, iv administered every other day from day 10 post tumor-injection for 3 weeks relative to vehicle treated control; type: functional; conditions: read-out: TGI; method in brief: as §2
Aurora kinase B [21] = biological target: T2, Aurora kinase B; assay: Inhibition of Aurora kinase B-mediated histone H3 Ser10 phosphorylation in human HCT116 cells after 2 hrs by sandwich ELISA; type: cell-based, HCT-116
Method in brief: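 HCT-116 cells seeded 4 × 10⁴/well, 4-6 h at 37 °C, then arrested overnight (16-18 h) with nocodazole at 66 ng/mL final. Treated 2 h with nine-point 3-fold dilutions in DMSO; lysed with phosphatase inhibitor, phospho-H3 (Ser10) sandwich ELISA read at 450 nm. IC50 = 50% inhibition of phosphorylation; duplicate runs averaged.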

Rattus norvegicus [22] = assay: Toxicity in athymic nude rat bearing human HCT116 cells assessed as adverse effects at 5 to 10 mg/kg, iv administered QD for 4 days per week followed by 3 days off per week for 3 weeks; type: organism-based, HCT-116; design: dose 5-10 mg/kg, route intravenous; conditions: in vivo; method in brief: as §2
[23] = Clearance in Sprague-Dawley rat at 1 mg/kg, iv administered using PEG400/water as vehicle; type: ADME, organism-based; design: dose 1 mg/kg, route intravenous; conditions: in vivo; method in brief: as §1
[24] = AUC (0 to infinity) in Nu/Nu rat at 5 mg/kg, iv administered using TPPW as vehicle; type: ADME, organism-based; design: dose 5 mg/kg, route intravenous, time infinity; conditions: plasma; method in brief: as §3
HCT-116 [25] = assay: Antitumor activity against human HCT116 cells xenografted in athymic nude rat assessed as tumor stasis at 20 mg/kg, iv administered every other day from day 10 post tumor-injection for 3 weeks […]; type: functional, organism-based; design: dose 20 mg/kg
Method in brief: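 HCT-116 flank xenografts in nude rats, groups of 10 at mean 301-306 mm³; iv tail-vein dosing in TPPW at 10 mL/kg on days 1,3,5,8,10,12,15,17,19; tumors followed after dosing stopped, study ending day 42 or day 60.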

[26] = Clearance in athymic Nu/Nu rat at 5 mg/kg, iv administered using TPPW as vehicle; type: ADME, organism-based; design: dose 5 mg/kg, route intravenous; conditions: in vivo; method in brief: as §3

T2 sequence (Q96GD4 whole entry): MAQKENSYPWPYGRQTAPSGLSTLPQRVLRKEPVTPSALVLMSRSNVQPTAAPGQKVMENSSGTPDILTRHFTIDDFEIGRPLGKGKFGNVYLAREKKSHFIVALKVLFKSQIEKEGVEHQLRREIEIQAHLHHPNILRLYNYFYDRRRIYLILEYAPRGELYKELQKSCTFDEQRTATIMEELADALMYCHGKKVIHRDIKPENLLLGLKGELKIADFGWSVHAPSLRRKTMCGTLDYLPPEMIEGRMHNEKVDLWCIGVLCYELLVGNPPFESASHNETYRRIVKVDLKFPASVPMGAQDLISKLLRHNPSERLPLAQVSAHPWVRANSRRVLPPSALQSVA

Cc1cc(Nc2nc(Sc3ccc(NC(=O)CN4CC[C@@H](C(=O)N5CCC(F)(F)C5)C4)cc3)nn3cccc23)n[nH]1
Kd (Aurora kinase A [1]): 5.8 nM
half-life [2]: 17.5 h
Activity (Rattus norvegicus [3]): Non-toxic
half-life [4]: 2.9 h
fraction unbound [5]: 0.01
AUC(0-inf) [6]: 181 µM·h
IC50 (Aurora kinase A [7]): 1 nM
Activity (Rattus norvegicus [8]): Non-toxic
half-life [9]: 3.7 h
Vd [10]: 0.8 L/kg
TGI (HCT-116 [11]): Active
TGI (HCT-116 [12]): Active
Vd [13]: 7 L/kg
TGI (HCT-116 [14]): Active
AUC(0-inf) [15]: 1.4 µM·h
inhibition (Aurora kinase B [16]): Dose-dependent effect
inhibition in vivo at 20 mg/kg (HCT-116 [17]): 85%
Vd [18]: 0.7 L/kg
IC50 (HCT-116 [19]): 1.2 nM
inhibition in vivo at 10 mg/kg (HCT-116 [20]): 60%
IC50 (Aurora kinase B [21]): 6.1 nM
Activity (Rattus norvegicus [22]): Non-toxic
clearance [23]: 21.1 mL/min/kg
AUC(0-inf) [24]: 7.7 µM·h
Activity (HCT-116 [25]): Active
clearance [26]: 19.2 mL/min/kg
